According to ChEMBL document CHEMBL1129404, “6-phenyl-1,4-dihydropyridine derivatives as potent and selective A3 adenosine receptor antagonists” (J Med Chem, 1996):
Each block holds one compound with its values, some of them ahead of it.

Legend:
[1] = Relative affinities for rat adenosine A1 and human adenosine A3 receptors
Procedure, shortened: (§1)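 Ratio of Ki values: rat A1 ([3H]-(R)-PIA, rat cortical membranes) over human A3 ([125I]AB-MECA, HEK-293 membranes), each Ki derived by Cheng-Prusoff from competition curves.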

[2] = target: Adenosine receptor A2a (Rattus norvegicus) (UniProt P30543); assay: Inhibition of [3H]-CGS- 21680 binding to Adenosine A2A receptor of rat striatal membrane; design: concentration or dose not given beside the values; conditions: concentration not given here
Sequence of Adenosine receptor A2a (Rattus norvegicus) (P30543 whole entry): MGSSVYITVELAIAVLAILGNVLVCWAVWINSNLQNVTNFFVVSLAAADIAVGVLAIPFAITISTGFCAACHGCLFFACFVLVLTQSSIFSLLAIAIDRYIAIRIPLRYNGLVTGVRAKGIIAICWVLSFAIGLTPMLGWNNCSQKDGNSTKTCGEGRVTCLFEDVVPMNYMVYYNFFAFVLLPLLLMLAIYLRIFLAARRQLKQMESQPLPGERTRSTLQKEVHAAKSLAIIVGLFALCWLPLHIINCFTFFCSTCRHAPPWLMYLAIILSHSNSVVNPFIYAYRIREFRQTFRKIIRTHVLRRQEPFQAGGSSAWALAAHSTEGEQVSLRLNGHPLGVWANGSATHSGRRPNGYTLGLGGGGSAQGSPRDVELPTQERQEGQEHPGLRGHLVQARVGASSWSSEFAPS

[3] = target: Adenosine receptor A2a (Rattus norvegicus) (UniProt P30543); assay: Binding affinity for Adenosine A2A receptor in rat striatal membrane with [3H]-CGS- 21680; type: cell membranes; design: concentration or dose not given beside the values; conditions: Striatum
[4] = Relative binding affinities for rat adenosine A1 and human adenosine A3 receptors; Selectivity ratio; procedure, shortened: as §1
[5] = target: T1, Adenosine receptor A1 (Rattus norvegicus) (UniProt P25099); assay: Binding affinity for Adenosine A1 receptor in rat cerebral cortex membrane with [3H](R)-PIA.; type: cell membranes; conditions: concentration not given here
T1 sequence (whole entry): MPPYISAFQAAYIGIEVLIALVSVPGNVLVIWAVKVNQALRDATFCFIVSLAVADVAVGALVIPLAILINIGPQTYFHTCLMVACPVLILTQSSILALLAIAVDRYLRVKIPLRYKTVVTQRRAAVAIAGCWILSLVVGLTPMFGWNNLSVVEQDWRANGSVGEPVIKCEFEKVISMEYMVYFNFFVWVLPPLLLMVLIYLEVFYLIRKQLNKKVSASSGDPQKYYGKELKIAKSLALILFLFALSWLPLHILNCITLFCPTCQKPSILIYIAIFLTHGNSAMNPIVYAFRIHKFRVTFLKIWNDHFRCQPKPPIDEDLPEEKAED
Procedure, shortened: (§2)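 Rat cerebral cortex membranes prepared with adenosine deaminase (3 units/mL), preincubated 30 min at 30 °C, with deaminase also present during incubation with [3H]-(R)-PIA. Competitor used at five or more concentrations spanning 3 orders of magnitude.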

[6] = target: Adenosine receptor A2a (Rattus norvegicus, UniProt P30543); assay: Displacement of [3H]-CGS- 21680 from Adenosine A2A receptor of rat striatal membrane
Sequence of Adenosine receptor A2a (P30543 whole entry): as the sequence (P30543 whole entry) above

[7] = target: T1, Adenosine receptor A1 (Rattus norvegicus); assay: Binding affinity for Adenosine A1 receptor in rat cerebral cortex membrane with [3H]-(R)-PIA.; type: cell membranes; procedure, shortened: as §2
[8] = target: T1, Adenosine receptor A1 (Rattus norvegicus); assay: Binding affinity for Adenosine A1 receptor of rat cerebral cortex membrane with [3H](R)-PIA.; type: tissue-based; procedure, shortened: as §2

Selectivity ratio [1]: 1.7
Compound: CCOC(=O)c1c(C)nc(-c2ccccc2)c(C(=O)OCC)c1C

inhibition [2]: 14%
Compound: CCOC(=O)C1=C(C)NC(C)=C(C(=O)OCc2ccccc2)C1/C=C/c1ccccc1 (stereo not given)

Inhibition (at concentration M) [3]: < 10%
Compound: CCO/C(O)=C1\C(C)=NC(c2ccccc2)=C(C(=O)OCc2ccccc2)C1C#Cc1ccccc1 (stereo not given)

Inhibition (at concentration M) [3]: 26%
Compound: CCOC(=O)C1=C(c2ccccc2)N=C(C)/C(=C(/O)OCC)C1C#Cc1ccccc1 (stereo not given)

Ratio [4]: 24
Compound: CCOC(=O)C1=C(C)NC(C)=C(C(=O)OC)C1/C=C/c1ccccc1 (stereo not given)

inhibition [5]: < 10%
inhibition [2]: < 10%
Compound: CCOC(=O)C1=C(c2ccccc2)N=C(C)/C(=C(/O)OCc2ccccc2)C1/C=C/c1ccc([N+](=O)[O-])cc1 (stereo not given)

inhibition [2]: < 10%
Compound: CCOC(=O)C1=C(c2ccsc2)N=C(C)/C(=C(/O)OCC)C1/C=C/c1ccccc1 (stereo not given)

Inhibition (at concentration M) [3]: 12%
Compound: CCOC(=O)C1=C(c2ccccc2)N=C(C)/C(=C(/O)OCC)C1C=C(c1ccccc1)c1ccccc1 (stereo not given)

inhibition [2]: 12%
Compound: CCOC(=O)C1=C(c2ccc(Cl)cc2)N=C(C)/C(=C(/O)OCC)C1/C=C/c1ccccc1 (stereo not given)

inhibition [2]: < 10%
Compound: CCOC(=O)C1=C(c2ccc(OC)cc2)N=C(C)/C(=C(/O)OCC)C1/C=C/c1ccccc1 (stereo not given)

Inhibition (at concentration M) [3]: 37%
Compound: CCOC(=O)C1=C(c2ccc(C)cc2)N=C(C)/C(=C(/O)OCC)C1/C=C/c1ccccc1 (stereo not given)

inhibition [2]: 17%
Compound: CCOC(=O)C1=C(c2ccccc2)N=C(C)/C(=C(/O)OCC)C1/C=C/c1ccccc1OC (stereo not given)

inhibition [2]: 33%
Compound: CCOC(=O)C1=C(c2ccccc2)N=C(C)/C(=C(/O)OCC)C1/C=C/c1ccc([N+](=O)[O-])cc1 (stereo not given)

inhibition [2]: 35%
Compound: CCOC(=O)C1=C(c2ccoc2)N=C(C)/C(=C(/O)OCC)C1/C=C/c1ccccc1 (stereo not given)

Ki [6]: 7.89 µM
Compound: CCO/C(O)=C1\C(C)=NC(C)=C(C(=O)OC)C1CC (stereo not given)

Ki [6]: 14.5 µM
Compound: CCOC(=O)C1=C(c2ccccc2)N=C(C)/C(=C(/O)OCC)C1CC (stereo not given)

inhibition [5]: 33%
inhibition [2]: < 10%
Compound: CCO/C(O)=C1\C(C)=NC(c2ccccc2)=C(C(=O)OCc2ccccc2)C1/C=C/c1ccc([N+](=O)[O-])cc1 (stereo not given)

Ki [6]: 2.4 µM
Compound: CCOC(=O)c1c(C)nc(-c2ccccc2)c(C(=O)OCC)c1/C=C/c1ccccc1

inhibition [2]: < 10%
Compound: CCOC(=O)C1=C(c2ccccc2)N=C(C)/C(=C(/O)OCC)C1/C=C/c1ccccc1[N+](=O)[O-] (stereo not given)

Ki [6]: 3.15 µM
Compound: CCO/C(O)=C1\C(C)=NC(c2ccccc2)=C(C(=O)OCc2ccccc2)C1C (stereo not given)

Inhibition (at concentration M) [3]: 15%
Inhibition (at concentration M) [7]: 35%
Compound: CCO/C(O)=C1\C(C)=NC(c2ccccc2)=C(C(=O)OCc2ccccc2)C1/C=C/c1ccccc1 (stereo not given)

Ratio [4]: 4.2
inhibition [2]: 43%
Compound: CCOC(=O)c1c(C)nc(-c2ccccc2)c(C(=O)OCc2ccccc2)c1C#Cc1ccccc1

Ki [6]: 9.23 µM
Compound: CCOC(=O)C1=C(C)N=C(C)/C(=C(/O)OCC)C1/C=C/c1ccccc1 (stereo not given)

Inhibition (at concentration M) [8]: < 10%
Compound: CCOC(=O)C1=C(c2ccccc2)N=C(C)/C(=C(/O)OCc2ccccc2)C1/C=C/c1ccccc1 (stereo not given)

Inhibition (at concentration M) [3]: < 10%
Inhibition (at concentration M) [7]: 24%
Compound: CCOC(=O)C1=C(c2ccccc2)N=C(C)/C(=C(/O)OCc2ccccc2)C1C#Cc1ccccc1 (stereo not given)
